The values below come from ChEMBL document CHEMBL3259754, “Purine derivatives as potent Bruton's tyrosine kinase (BTK) inhibitors for autoimmune diseases” (Bioorg Med Chem Lett, 2014).

The target in data set [1] is Tyrosine-protein kinase BTK (Homo sapiens, UniProt Q06187). Nature of the data set: Inhibition of full length human wild type his-tagged BTK expressed in Sf9 cells using biotinylated peptide as substrate after 1 hr by Fluorescence assay.
Data set [2] is described as follows: Selectivity ratio of IC50 for JAK2 (unknown origin) to IC50 for full length human wild type his-tagged BTK expressed in Sf9 cells.
The nature of data set [3]: Selectivity ratio of IC50 for Flt3 (unknown origin) to IC50 for full length human wild type his-tagged BTK expressed in Sf9 cells.
Data set [4] in a line: Selectivity ratio of IC50 for ITK (unknown origin) to IC50 for full length human wild type his-tagged BTK expressed in Sf9 cells.
The subject of data set [5] is Liver microsome. Nature of the data set: Stability in rat liver microsomes assessed as compound remaining. The data set is classed as ADME. For orientation: Liver microsomes are vesicles of endoplasmic reticulum, rich in cytochrome P450 enzymes.
The next data set has as its system Liver. Kind of data set: Stability in mouse liver microsomes assessed as compound remaining. Type of data set: ADME.
The nature of data set [6]: Permeability of the compound by PAMPA. The following applies: read-out: permeability. Type of data set: physicochemical. (PAMPA measures passive passage across an artificial lipid membrane.)
The nature of data set [7]: Apparent permeability from apical to basolateral side of human Caco2 cells. Type of data set: ADME, cell-based. The following applies: Caco-2. (Caco-2 cells form a polarised layer with tight junctions and transporters.)
Data set [8] can be described thus: Apparent permeability from basolateral to apical side of human Caco2 cells. Type of data set: ADME, cell-based. The following applies: Caco-2.
Data set [9] in a line: Aqueous solubility of the compound at pH 1. Type of data set: physicochemical.
Data set [10] is described as follows: Aqueous solubility of the compound at pH 6. The data set is classed as physicochemical.
Data set [11] is described as follows: Cmax in CD1 mouse at 30 mg/kg, ip. The data set is classed as ADME, organism-based. As to conditions: in vivo. Set-up: dose 30 mg/kg, route intraperitoneal. In outline:
(§1)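 Mouse PK: single 30 mg/kg dose given IP as a Methocel suspension. Cmax, total AUC and t1/2 were taken from plasma exposure after dosing.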

A short description of data set [12]: AUC (total) in CD1 mouse at 30 mg/kg, ip. The data set is classed as ADME, organism-based. Set-up: dose 30 mg/kg, route intraperitoneal. As to conditions: plasma. In outline: as §1
A short description of data set [13]: Half life in CD1 mouse at 30 mg/kg, ip. Set-up: dose 30 mg/kg, route intraperitoneal. The following applies: in vivo. The data set is classed as ADME, organism-based. In outline: as §1
Data set [14] deals with Liver microsome. Nature of the data set: Stability in human liver microsomes assessed as compound remaining. Type of data set: ADME.

Sequence of Tyrosine-protein kinase BTK (Q06187 whole entry): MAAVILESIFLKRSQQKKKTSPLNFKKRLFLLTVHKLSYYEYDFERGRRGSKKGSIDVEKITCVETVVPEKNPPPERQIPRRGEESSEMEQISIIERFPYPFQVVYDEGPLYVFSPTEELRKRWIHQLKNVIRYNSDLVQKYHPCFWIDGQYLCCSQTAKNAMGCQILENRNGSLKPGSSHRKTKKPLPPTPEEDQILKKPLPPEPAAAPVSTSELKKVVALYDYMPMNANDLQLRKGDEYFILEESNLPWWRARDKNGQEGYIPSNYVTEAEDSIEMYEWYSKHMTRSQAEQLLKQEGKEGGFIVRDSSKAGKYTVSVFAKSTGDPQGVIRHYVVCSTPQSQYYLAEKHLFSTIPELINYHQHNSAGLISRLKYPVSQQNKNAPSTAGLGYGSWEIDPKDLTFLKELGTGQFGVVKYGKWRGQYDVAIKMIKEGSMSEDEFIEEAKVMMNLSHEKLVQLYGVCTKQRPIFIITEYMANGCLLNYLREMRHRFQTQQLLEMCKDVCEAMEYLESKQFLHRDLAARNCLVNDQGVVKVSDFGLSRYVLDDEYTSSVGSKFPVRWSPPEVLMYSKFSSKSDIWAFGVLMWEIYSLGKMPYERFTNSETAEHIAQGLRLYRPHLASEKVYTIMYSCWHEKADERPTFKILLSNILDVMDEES

With `CC(C)(C)c1ccc(C(=O)Nc2cccc(-c3nccc(Nc4ccc(C(=O)N5CCOCC5)cc4)n3)c2)cc1`, in data set [1], the IC50 (commonly the concentration at which inhibition is half-maximal) was over 50 µM.

As to `Cc1c(NC(=O)c2ccc(C(C)(C)C)cc2)cccc1-c1nc(Nc2ccc(C(=O)N3CCOCC3)cc2)c2ncn(CCCc3ccccc3)c2n1`, the IC50 in data set [1] was over 50 µM. Also, the Ratio IC50 was 1 in data set [2], 0.1 in [3] and 1 in data set [4].

`CC(C)(C)c1ccc(C(=O)Nc2cccc(-c3nc(Nc4ccc(C(=O)N5CCOCC5)cc4)c4cccn4n3)c2)cc1` displayed a half-inhibitory concentration (IC50) in data set [1] of over 50 µM.

`Cn1cnc2c(Nc3ccc(C(=O)N4CCOCC4)cc3)nc(-c3cccc(NC(=O)c4ccc(C(C)(C)C)cc4)c3)cc21` yielded an IC50 in data set [1] of 0.15 µM.

Consider `Cc1c(NC(=O)c2ccc(C(C)(C)C)cc2)cccc1-c1nc(Nc2ccc(C(=O)N3CCOCC3)cc2)c2nc[nH]c2n1`, for which the Stability came out at 36% in the data set on Liver microsome [5], 68% in the data set on Liver and 14% in the data set on Liver microsome [14]. Moreover, the Papp in data set [6] was determined as 40.3 ×10⁻⁶ cm/s. In addition, the apparent permeability from apical to basolateral (Papp A→B) (usually how fast a substance crosses the layer from the apical side) in [7] is under 1.5 ×10⁻⁶ cm/s. Moreover, the Papp B→A (as a rule, the apparent permeability from the basolateral to the apical side of a cell layer) in data set [8] was under 1.5 ×10⁻⁶ cm/s. The solubility in data set [9] and in [10] was under 1 µg/mL in each case. Also, in [11], the highest concentration (Cmax) (usually the highest concentration seen after dosing) amounted to 3.8 µM. Further, the AUC (commonly concentration integrated over time) in [12] is 32.5 µM·h. In addition, the half-life (usually the time in which the quantity being followed falls by half) in data set [13] was 4.3 h.
